Measured values pooled from the literature.
Target: cGMP-dependent protein kinase 2 (PRKG2, Homo sapiens, UniProt Q13237)
Sequence (Q13237 1-762, as in one of the studies): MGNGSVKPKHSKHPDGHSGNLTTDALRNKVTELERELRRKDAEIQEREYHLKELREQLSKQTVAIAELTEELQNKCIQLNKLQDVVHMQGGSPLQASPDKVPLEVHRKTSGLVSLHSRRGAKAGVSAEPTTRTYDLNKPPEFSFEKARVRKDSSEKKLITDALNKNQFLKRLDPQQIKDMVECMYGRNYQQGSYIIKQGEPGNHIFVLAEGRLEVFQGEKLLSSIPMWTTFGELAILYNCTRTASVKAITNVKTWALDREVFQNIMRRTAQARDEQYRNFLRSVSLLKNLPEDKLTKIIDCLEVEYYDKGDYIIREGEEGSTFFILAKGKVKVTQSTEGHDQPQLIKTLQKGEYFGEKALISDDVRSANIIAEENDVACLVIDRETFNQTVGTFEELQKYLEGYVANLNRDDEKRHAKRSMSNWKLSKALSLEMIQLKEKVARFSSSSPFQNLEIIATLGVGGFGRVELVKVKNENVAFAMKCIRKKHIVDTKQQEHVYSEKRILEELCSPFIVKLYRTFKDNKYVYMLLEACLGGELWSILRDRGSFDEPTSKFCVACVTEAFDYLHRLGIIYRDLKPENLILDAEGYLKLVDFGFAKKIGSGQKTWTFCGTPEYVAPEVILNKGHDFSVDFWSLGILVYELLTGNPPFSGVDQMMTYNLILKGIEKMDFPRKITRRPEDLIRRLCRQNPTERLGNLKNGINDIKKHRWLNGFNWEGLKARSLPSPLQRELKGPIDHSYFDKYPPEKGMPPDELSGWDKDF

For `Nc1cnc(N2CCc3cc(S(=O)(=O)Nc4c(F)cc(Cl)cc4F)cc(N4CCCC4=O)c32)nc1`, the remaining binding was 84% (cell-free assay, competition with immobilised ligand; 1 µM).
The remaining binding of `Cc1cnn2ncc(-c3ccnc(N(C)C)n3)c2c1` is reported as 98% (binding; 1 µM).
With `Cc1cnc(Nc2ccc(C(=O)N3CCC(N4CCCC4)CC3)cc2)nc1-c1cc2ccccc2s1` the remaining binding was 2.8% (binding, competition with immobilised ligand; 1 µM).
`CCN1CCN(Cc2ccc(C(=O)Nc3ccc(C)c(Oc4ccc5c(c4)CC(=O)N5)c3)cc2C(F)(F)F)CC1` has a remaining binding of 100% (binding, competition with immobilised ligand; 1 µM).
For `O=C(NCCCN1CCOCC1)c1ccc(Nc2ncc(Cl)c(-c3ccc(Cl)s3)n2)cc1`, the remaining binding was 54% (binding, competition with immobilised ligand; 1 µM).
`CN(C)c1ncc(F)c(-c2cnn3ncccc23)n1` has a remaining binding of 100% (binding; 1 µM).
For `CNC(=O)[C@@H]1CC[C@@H](n2c(-c3ccc4cnccc4c3)nc3ccc(C(=O)NCc4cccc(C(N)=O)c4)cc32)C1`, the remaining binding was 100% (binding, competition with immobilised ligand; 1 µM).
`N[C@H]1CCN(c2nccc(-c3cnn4ncccc34)n2)C1` gave a remaining binding of 91% (binding; 1 µM).
For `O=C(NCC1CCOCC1)c1n[nH]cc1NC(=O)c1c(F)cccc1F`, the remaining binding was 88% (binding, competition with immobilised ligand; 1 µM).
The remaining binding of `CO[C@@H](C)c1c(Nc2ccc([C@H](N(C)C(=O)C3CCS(=O)(=O)CC3)C(F)(F)F)cc2)cnc2cc(Cl)nn12` is reported as 100% (cell-free assay, competition with immobilised ligand; 1 µM).
`CN(C)c1nccc(-c2cnc3ncccn23)n1` gave a remaining binding of 69% (binding; 1 µM).
`CNCc1ccccc1-c1csc([C@H](C)Nc2nc(C)nc3cc(OC)c(OC)cc23)c1` has a remaining binding of 93% (cell-free assay, competition with immobilised ligand; 1 µM).
For `O=C(NCCCN1CCOCC1)c1ccc(Nc2nccc(-c3cc4ccccc4s3)n2)cc1`, the remaining binding was 43% (binding, competition with immobilised ligand; 1 µM).
For `O=C(O)c1cc(-c2ccc(C3CCNCC3)cc2)c2ccc(-c3ccc(C(F)(F)F)cc3)cc2c1`, the remaining binding was 79% (cell-free assay, competition with immobilised ligand; 1 µM).
`CN(c1nccc(-c2cnn3ncccc23)n1)C1CC1` gave a remaining binding of 100% (binding; 1 µM).
`CCS(=O)(=O)c1cc2cc(C[C@@](O)(CC(C)(C)c3ccc(F)cc3C(N)=O)C(F)(F)F)[nH]c2cn1` has a remaining binding of 86% (cell-free assay, competition with immobilised ligand; 1 µM).
`CC1CCCN1c1nccc(-c2cnn3ncccc23)n1` (stereo not shown) has a remaining binding of 97% (binding; 1 µM).
With `C=CC(=O)N1CCC(C(=O)NCC(=O)N2CCN(c3nc(-c4cnc(N)nc4C(F)F)nc(N4CCOCC4)n3)CC2)CC1` the remaining binding was 69% (binding, competition with immobilised ligand; 1 µM).
With `O=C1CCc2cc(Nc3cc(OC4CCOCC4)c([N+](=O)[O-])cc3Cl)ccc2N1` the remaining binding was 85% (cell-free assay, competition with immobilised ligand; 1 µM).
For `COc1ncc2cc3ccccc3nc2c1C#N`, the remaining binding was 100% (cell-free assay, competition with immobilised ligand; 5 µM).
`c1cnn2ncc(-c3ccnc(N4CCC45COC5)n3)c2c1` gave a remaining binding of 82% (binding; 1 µM).
`Cn1nc(C(=O)NCc2ccc(C(=O)O)cc2)cc1-c1ccc2[nH]ccc2c1` gave a remaining binding of 78% (cell-free assay, competition with immobilised ligand; 0.1 µM).
